A word on the MIC: it is the lowest concentration that inhibits growth of the organism. High values mean a less susceptible organism, low ones a more susceptible organism.

Results on 5 molecules are retold here after PMC4196235 (mBio, 2014).

Structures are written as SMILES. ≈ marks a conversion by molar mass, not a printed value.

The test system of data set [1] is recombinant bacterial ribosomes with point mutation A1408G in the A site. The data set is described as follows: cell-free ribosomal translation assay, A1408G mutant. It counts as biochemical, Mycobacterium smegmatis. Summed up: (§1)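 Purified 70S hybrid ribosomes, wild-type or carrying the single A-site point mutation, came from M. smegmatis strains with a single rRNA operon. Each was translated with firefly luciferase mRNA, 40% (vol/vol) M. smegmatis S100 extract, amino acids, 0.4 mg/ml tRNAs and S30 premix energy, plus serially diluted test compound, for 35 min at 37°C. Luciferase luminescence gave IC50s (triplicate means ± SD), expressed as mutant/wild-type IC50 ratio.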

Data set [2] has as its system Escherichia coli isolates. The data set is described as follows: MIC by broth microdilution, clinical isolates. It counts as cell-based. Summed up: (§2)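 Clinical isolates from a university diagnostic microbiology department. MIC determined by broth microdilution in microtiter plates, incubated overnight.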
In general terms: In broth dilution the organism is exposed to a series of concentrations in liquid medium.

Data set [3] deals with mitochondrial A1555G mutant hybrid ribosomes. The data set is described as follows: ribosomal damage index, mitochondrial A1555G mutant hybrid. The data set is classed as biochemical, Homo sapiens. Particulars: 1/IC50 × misreading at IC50/misreading in the absence of the drug × 100. Summed up: (§3)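 Misreading gain-of-function assay: firefly luciferase mRNA with His245 CAC replaced by near-cognate Arg245 CGC, alongside wild-type firefly mRNA, translated in vitro with renilla luciferase mRNA as internal control. Misreading is the mutant firefly/renilla ratio relative to the wild-type firefly/renilla ratio.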

Data set [4] deals with mitochondrial hybrid ribosomes. The data set is described as follows: ribosomal damage index. The data set is classed as biochemical, Homo sapiens. The conditions noted are these: 1/IC50 × misreading at IC50/misreading in the absence of the drug × 100. Summed up:
as §3

Data set [5] deals with cytosolic hybrid ribosomes. The data set is described as follows: ribosomal damage index, cytosolic hybrid. The data set is classed as biochemical, Homo sapiens. The conditions noted are these: 1/IC50 × misreading at IC50/misreading in the absence of the drug × 100. Summed up: as §3
For data set [6], the system named is hybrid bacterial ribosomes carrying the mitochondrial A site. The data set is described as follows: cell-free translation assay, mitochondrial hybrid ribosomes. It counts as biochemical, Homo sapiens. Particulars: firefly luciferase synthesis, mean ± SD, triplicate. Summed up:
(§4)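 Hybrid 70S ribosomes purified from recombinant Mycobacterium smegmatis strains derived from a ΔrrnB single-rRNA-operon strain. Reactions contained 0.25 µM ribosomes, 4 µg firefly luciferase mRNA, 40% (vol/vol) M. smegmatis S100 extract, 200 µM amino acids and 0.4 mg/ml tRNAs, with S30 premix as energy source. Serially diluted test compound added; 37°C for 35 min, stopped on ice. Luciferase luminescence read; IC50 from dose-response curves; mean ± SD, triplicate.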

In data set [7] the test system is rabbit reticulocyte ribosomes. The data set is described as follows: ribosomal damage index, native cytosolic eukaryotic ribosomes. The conditions noted are these: 1/IC50 × misreading at IC50/misreading in the absence of the drug × 100. It counts as biochemical. Summed up: as §3
Data set [8] deals with rabbit reticulocyte ribosomes. The data set is described as follows: in vitro translation in rabbit reticulocyte lysate. It counts as biochemical. The conditions noted are these: firefly luciferase synthesis, mean ± SD, triplicate. Summed up:
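Cell-free translation in rabbit reticulocyte lysate with firefly luciferase mRNA and serially diluted test compound. Incubated 37°C for 35 min, stopped on ice, then luciferase luminescence measured. IC50 is the concentration halving functional luciferase synthesis, taken from dose-response curves; mean ± SD, triplicate.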

The subject of data set [9] is Staphylococcus aureus (MRSA) isolates. The data set is described as follows: MIC by broth microdilution, clinical isolates. It counts as cell-based. Summed up:
as §2

In data set [10] the test system is hybrid bacterial ribosomes carrying the mitochondrial mutant A1555G deafness A site. The data set is described as follows: cell-free translation assay, mitochondrial deafness hybrid ribosomes. It counts as biochemical, Homo sapiens. The conditions noted are these: firefly luciferase synthesis, mean ± SD, triplicate. Summed up: as §4
For the next data set, the system named is S. aureus MRSA AG041. The data set is described as follows: neutropenic murine model of Staphylococcus aureus septicemia. The data set is classed as in vivo. Particulars: at the highest dose tested; subcutaneous (Fig. 2C and F).
The test system of data set [11] is recombinant bacterial ribosomes with point mutation G1491C in the A site. The data set is described as follows: cell-free ribosomal translation assay, G1491C mutant. It counts as biochemical, Mycobacterium smegmatis. Summed up:
as §1

For data set [12], the system named is hybrid bacterial ribosomes carrying the cytoplasmic A site. The data set is described as follows: cell-free translation assay, cytosolic hybrid ribosomes. It counts as biochemical, Homo sapiens. Particulars: firefly luciferase synthesis, mean ± SD, triplicate. Summed up:
as §4

A short description of data set [13]: general toxicity in the guinea pig chronic ototoxicity study. The data set is classed as in vivo. Summed up: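 Male Hartley guinea pigs, about 200 g initially, acclimated 1 week. […] Animals were followed for death and body weight through the study, which included ABR testing before treatment and 3 weeks after treatment ended.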
A further data set concerns outer hair cells. The data set is described as follows: quantification of outer hair cell loss in cochlear surface preparations. The data set is classed as in vivo. Particulars: guinea pig, 140 mg/kg, 14 days. Summed up: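 Guinea pigs dosed subcutaneously once daily for 14 days. After the final ABR (3 weeks post-treatment), cochleae were split into apical, middle and basal segments. Segments were permeabilized in 3% Triton X-100 for 30 min at RT, washed in PBS and stained with rhodamine phalloidin (1:100) for 1 h at RT. Consecutive 0.19-mm fields from the apex were scored blind for missing outer hair cells against a normative database.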

As to `NC[C@@H]1O[C@H](O[C@H]2[C@@H](O)[C@H](O[C@@H]3[C@@H](O)[C@H](N)C[C@H](N)[C@H]3O[C@H]3O[C@H](CO)[C@@H](O)[C@H](O)[C@H]3N)O[C@@H]2CO)[C@H](N)[C@@H](O)[C@@H]1O` [Paromomycin], the “ratio of the IC50 for the G1408 mutant ribosomes to the IC50 for the wild-type ribosomes” value in data set [1] is listed as 13. Further, the MIC in [2] (E. coli clinical isolate AG 001) is 16 to 32 µg/mL (≈ 26 to 52 µM); in data set [2] (E. coli clinical isolate AG 002) it was 8 to 16 µg/mL (≈ 13 to 26 µM); in [2] (E. coli clinical isolate AG 003), 8 to 16 µg/mL (≈ 13 to 26 µM); in [2] (E. coli clinical isolate AG 055), 8 to 16 µg/mL (≈ 13 to 26 µM); in data set [9] (S. aureus (MRSA) clinical isolate AG 038) it was 4 µg/mL (≈ 6.5 µM); in data set [9] (S. aureus (MRSA) clinical isolate AG 039), above 256 µg/mL. Also, the MIC in data set [9] (S. aureus (MRSA) clinical isolate AG 042) was above 256 µg/mL; in [9] (S. aureus (MRSA) clinical isolate AG 044), 4 to 8 µg/mL (≈ 6.5 to 13 µM); in data set [9] (S. aureus (MRSA) clinical isolate AG 045), 4 µg/mL (≈ 6.5 µM). The “Ribosomal damage index: Mitochondrial mutant A1555G” value in data set [3] is recorded as 125.0. Further, the “Ribosomal damage index: Mitochondrial wild-type” value in data set [4] is listed as 5.0. For the same molecule, the “Ribosomal damage index: Cytosolic wild-type” value in data set [5] turned out to be 40.0. Besides, the “IC50 with eukaryotic A sites in the ribosome: Mitochondrial wild-type” value (shortened to “IC50 … Mitochondrial wild-type”) in [6] is 50.66 ± 13.33 µg/mL. Further, the “Ribosomal damage index: Rabbit ribosomes” value in data set [7] amounted to 120.0. Also, the “IC50 with eukaryotic A sites in the ribosome: Rabbit reticulocytes” value in [8] is 9.55 ± 4.94 µg/mL. The “IC50 with eukaryotic A sites in the ribosome: Mitochondrial mutant A1555G” value (from here on “IC50 … Mitochondrial mutant A1555G”) in data set [10] was found to be 5.77 ± 2.32 µg/mL. Besides, the “bacterial burden in the kidney” value in the data set on S. aureus MRSA AG041 is “below detectable limits”. In addition, the “ratio of the IC50 for the C1491 mutant ribosomes to the IC50 for the wild-type ribosomes” value in data set [11] is listed as 520. For the same molecule, the “IC50 with eukaryotic A sites in the ribosome: Cytosolic wild-type” value (“IC50 … Cytosolic wild-type” for short) in data set [12] was determined as 9.89 ± 2.73 µg/mL.
For the molecule `CNC(C)C1CCC(N)C(OC2C(N)CC(N)C(OC3OCC(C)(O)C(NC)C3O)C2O)O1` (stereo not shown) [Gentamicin], the “signs of general toxicity” value in data set [13] (doses below 160 mg/kg) was “significant weight loss”; in data set [13] (doses exceeding 160 mg/kg) it was “death”. For the same molecule, the “loss of outer hair cells in cochleae” value in the data set with outer hair cells was “steep rise of hair cell loss from the middle cochlea to complete loss at the base”; in the data set on outer hair cells (listed as gentamicin), “extensive loss of outer hair cells”.
For `NC[C@@H]1O[C@H](O[C@H]2[C@@H](O)[C@H](O[C@@H]3[C@@H](O)[C@H](N)C[C@H](N)[C@H]3O[C@H]3O[C@H](CO)C[C@H](O)[C@H]3N)O[C@@H]2CO)[C@H](N)[C@@H](O)[C@@H]1O` [4′ Deoxy paromomycin], in [6], the “IC50 … Mitochondrial wild-type” value came out at 74.1 ± 12.4 µg/mL. Further, in [8], the “IC50 with eukaryotic A sites in the ribosome: Rabbit reticulocytes” value was 17.3 ± 4.2 µg/mL. Also, the “IC50 … Mitochondrial mutant A1555G” value in data set [10] worked out at 24.2 ± 10.5 µg/mL. Also, in data set [12], the “IC50 … Cytosolic wild-type” value worked out at 28.4 ± 13.8 µg/mL.
Consider `NCC1OC(OC2C(CO)OC(OC3C(O)C(N)CC(N)C3OC3OC(CO)C(OCCCc4ccccc4)C(O)C3N)C2O)C(N)C(O)C1O` (stereo not shown) [4′-O-(3-Phenylpropyl) paromomycin], for which the “IC50 … Mitochondrial wild-type” value in [6] was 49.85 ± 15.39 µg/mL. The “IC50 … Mitochondrial mutant A1555G” value in data set [10] worked out at 105.68 ± 39.23 µg/mL. Further, the “IC50 … Cytosolic wild-type” value in data set [12] worked out at 268.57 ± 54.97 µg/mL.
On the same counts, the results for `NC[C@@H]1O[C@H](O[C@H]2[C@@H](O)[C@H](O[C@@H]3[C@@H](O)[C@H](N)C[C@H](N)[C@H]3O[C@H]3O[C@@H]4CO[C@@H](CCc5ccccc5)O[C@H]4[C@H](O)[C@H]3N)O[C@@H]2CO)[C@H](N)[C@@H](O)[C@@H]1O` [4′,6′-O-(3-Phenylpropylidene) paromomycin] are 305.7 ± 74.1 µg/mL, 126.9 ± 54.4 µg/mL and 150.5 ± 28.0 µg/mL.
